Usually bioavailability stands for the share of a dose that reaches the circulation, judged against a reference dose that is usually intravenous. As usually defined, the AUC(0-inf) is total exposure, with the tail of the curve extrapolated. In general, clearance refers to the rate of elimination divided by the concentration. As a reminder, the half-life is the time in which the quantity being followed falls by half. What is called Tmax is the time at which the peak concentration occurs. What is called solubility (kinetic) is solubility judged after dilution from a stock solution rather than from solid. As usually defined, the EC50 is the concentration that produces a half-maximal response.

The values below come from ChEMBL document CHEMBL4651341, “The discovery of a novel series of compounds with single-dose efficacy against juvenile and adult Schistosoma species” (PLoS Negl Trop Dis, 2021).

Series [1] is described as follows: Mean oral bioavailability in Swiss albino male mice at […] per compound (administered in a mixture of 5 compounds to 3 mice) assessed by LCMS/MS. Also: dose 2.5 mg/kg. The format is ADME, organism-based. To be noted: male, Swiss albino, mouse, in vivo, read-out: Bioavailability.
A short description of series [2]: Mean AUC inf in Swiss albino male mice at 1 mg/kg per compound (administered iv in a mixture of 5 compounds to 3 mice) assessed by LCMS/MS. The series is classed as ADME, organism-based. To be noted: male, Swiss albino, mouse, in vivo. Put shortly:
(§1)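 Male Swiss albino mice (~30 g), 3 per experiment, mostly dosed as mixtures of 5 compounds iv via the lateral tail vein. Vehicle: 10% DMSO/90% 50 mM Na2HPO4 with 0.5% Tween-80. Blood sampled at 5, 15, 30 min and 1, 2, 4, 8, 24 h. Plasma stored at −20 °C and quantified by LC-MS after acetonitrile precipitation.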

Series [3] is described as follows: Mean observed clearance in Swiss albino male mice at 1 mg/kg per compound (administered iv in a mixture of 5 compounds to 3 mice) assessed by LCMS/MS. The series is classed as ADME, organism-based. To be noted: male, Swiss albino, mouse, in vivo, read-out: Clearance (converted). Summed up: as §1
Series [4] can be described thus: Mean volume of distribution at steady state in Swiss albino male mice at 1 mg/kg per compound (administered iv in a mixture of 5 compounds to 3 mice) assessed by LCMS/MS. The format is ADME, organism-based. To be noted: mouse, in vivo, read-out: Volume. Summed up: (§2)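 Male Swiss albino mice (~30 g), 3 per experiment, mostly dosed as mixtures of 5 compounds iv via the lateral tail vein. Vehicle: 10% DMSO/90% 50 mM Na2HPO4 with 0.5% Tween-80. Plasma stored at −20 °C and quantified by LC-MS after acetonitrile precipitation.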

Series [5] can be described thus: Mean half-life in Swiss albino male mice at 1 mg/kg per compound (administered iv in a mixture of 5 compounds to 3 mice) assessed by LCMS/MS. The series is classed as ADME, organism-based. To be noted: mouse, in vivo. Put shortly: as §2
Series [6] can be described thus: Mean plasma concentration at 24h in Swiss albino male mice at […] per compound (administered orally in a mixture of 5 compounds to 3 mice) assessed by LCMS/MS. The series is classed as ADME, organism-based. To be noted: mouse, po.
The nature of series [7]: Mean plasma concentration at 4h in Swiss albino male mice at […] per compound (administered orally in a mixture of 5 compounds to 3 mice) assessed by LCMS/MS. The series is classed as ADME, organism-based. Particulars: mouse, po.
Series [8] is described as follows: Mean time to peak plasma concentration in Swiss albino male mice at […] per compound (administered orally in a mixture of 5 compounds to 3 mice) assessed by LCMS/MS. The series is classed as ADME, organism-based. To be noted: mouse, po.
A short description of series [9]: Plasma protein binding determined at 10uM by LC-MS/MS. The format is ADME, cell-free. Summed up:
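Equilibrium dialysis of plasma spiked at 10 µM (0.1% DMSO) against PBS pH 7.4, 6 h at 37 °C, duplicates. Both chambers analysed by LC-MS/MS after acetonitrile precipitation. % free = buffer/plasma area ratio; recovery also calculated.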

A short description of series [10]: Plasma protein binding determined at 1uM by LC-MS/MS. The format is ADME, cell-free.
Series [11] in a line: Partition coefficient of compound between n-octanol and PBS (pH7.4). The series is classed as physicochemical. Particulars: octanol/water, pH 7.4. Put shortly: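 Shake-flask method using octanol and PBS pH 7.4, each pre-saturated with the other. Compound was shaken 2 h at 850 rpm, 25 °C, then the phases were separated by centrifugation and both layers diluted and analysed by LC-MS/MS. LogD = log(octanol AUC × relative dilution / buffer AUC).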

Series [12] can be described thus: Percentage of parent compound remaining after incubation for 30 minutes with cyropreserved mouse hepatocytes at a concentration of 1uM compound and […], determined by LCMS. The format is ADME, tissue-based, Hepatocyte. To be noted: cryopreserved mouse hepatocytes, read-out: Stability. Put shortly:
(§3)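 Compound was incubated at 1 µM final (2 µM working solution mixed 1:1 with hepatocyte suspension) in supplemented KHB pH 7.4. Conditions: 37 °C, 5% CO2, gentle mixing, duplicates. Reaction quenched with ice-cold acetonitrile containing standard; analysed by LC-MS/MS. % remaining = AUC at t / AUC at T0.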

Series [13] is described as follows: Solubility at 25 degC of compound (diluted from DMSO) in PBS at pH 7.4 determined after 24h (1h sonication, 22h shaking, 1h sonication) by LCMS/MS. The format is physicochemical.
The subject of series [14] is Schistosoma mansoni. The series is described as follows: Concentration required to kill 50% of 42 day old worms 5 days after drug treatment. The series is classed as functional, organism-based. Particulars: Puerto Rican, 120 h. Put shortly:
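Adult S. mansoni were perfused from CD1 mice 6 weeks post-infection and washed. They were cultured 3 pairs per well in 1 mL DMEM with 2 mM glutamine, penicillin/streptomycin and 10% FCS […] at 37 °C, 5% CO2. Viability of individual worms was scored on day 5 (120 h).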

The test system of series [15] is Schistosoma mansoni. The series is described as follows: Concentration required to kill 50% of 21 day old worms 5 days after drug treatment. The format is functional, organism-based. Particulars: Puerto Rican, 120 h. Put shortly:
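Juvenile S. mansoni (Puerto Rican strain) were perfused from CD1 mice 3 weeks post-infection and washed. They were cultured 6–8 per well in 200 µL DMEM with 2 mM glutamine, penicillin/streptomycin and 10% FCS at 37 °C, 5% CO2. Viability of individual worms was scored on day 5 after dosing (120 h).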

Series [16] in a line: Percentage of parent compound remaining after incubation for 30 minutes with cyropreserved human hepatocytes at a concentration of 1uM compound and 1 million cells/uL, determined by LCMS/MS. The format is ADME, tissue-based, Hepatocyte. To be noted: cryopreserved human hepatocytes, read-out: Stability. Summed up:
as §3

Series [17] is described as follows: Concentration required to kill 50% HepG2 cells as detected by MTT staining. The series is classed as toxicity, cell-based. To be noted: homo sapiens, read-out: TC50 (the source's name).
A short description of series [18]: Concentration required to kill 50% MRC-5 cells as detected by Alamar blue staining. The format is toxicity, cell-based, MRC5. To be noted: homo sapiens, read-out: TC50 (the source's name). Background: Alamar Blue is a resazurin reagent that responds to reducing activity.
A further series relates to Schistosoma haematobium. The series is described as follows: Concentration required to kill 50% of 84 day old worms 5 days after drug treatment. The format is functional, organism-based. Particulars: Egyptian, 120 h.

SMILES strings stand for the structures. Values after ≈ are worked out from the molar mass of the structure shown.

Take `Oc1ccc(-c2c(C(F)(F)F)nc3cnc(-c4cccc(C(F)(F)F)c4)cn23)c(F)c1`: in series [1], the bioavailability amounted to 58.4%. In series [2], the AUC(0-inf) turned out to be 203 ng·h/mL. Moreover, the clearance in series [3] is 41.2 mL/min/kg. Moreover, the Vd in series [4] came out at 9.55 L/kg. Besides, the half-life in series [5] was 268 min. The concentration at 24 h in series [6] stood at 1.9 ng/mL. For the same molecule, the concentration at 4 h in series [7] was found to be 43.9 ng/mL. For the same molecule, in [8], the Tmax turned out to be 15 min. For the same molecule, the Binding was 99.965% in series [9] (mouse) and 100% in series [10] (mouse). Further, the Lipophilicity in [11] is 4.84 =. For the same molecule, the remaining at 0.5 h, 1 µM in series [12] was determined as 58.7%. In addition, in [13], the solubility (kinetic) at 24 h is 17.1 µM (≈ 7.55 µg/mL). For the same molecule, the EC50 in the series on Schistosoma mansoni [14] is below 48.8 nM; with Schistosoma mansoni [15] it was below 443 nM.

In the case of `CC(C)c1nn2cnc(-c3cccc(C(F)(F)F)c3)cc2c1-c1c(F)cc(O)cc1F`, the bioavailability in [1] is 14.5%. Also, the AUC(0-inf) in series [2] turned out to be 195 ng·h/mL. Further, the clearance in series [3] is 42.8 mL/min/kg. For the same molecule, the Vd in series [4] came to 3.67 L/kg. Besides, the half-life in series [5] was 95.4 min. The concentration at 24 h in series [6] was 0.1 ng/mL. Further, the concentration at 4 h in [7] was 12.5 ng/mL. Besides, in series [8], the Tmax is 15 min. In addition, the remaining at 0.5 h, 1 µM in [16] stood at 68.4%; in series [12], 95.9%. The Binding in series [9] (human) and in series [9] (mouse) was 100% each time. Further, in series [11], the Lipophilicity is 5.11 =. This molecule returned a solubility (kinetic) at 24 h in series [13] of 91.9 µM (≈ 39.8 µg/mL). The EC50 was 21.9 nM with Schistosoma mansoni [14] and below 12.2 nM in the series on Schistosoma mansoni [15]. Besides, the CC50 in series [17] came out at 8400 nM.

`Oc1ccc(-c2cnc3cnc(-c4cccc(C(F)(F)F)c4)cn23)c(F)c1`: the AUC(0-inf) in series [2] came to 49.9 ng·h/mL. The clearance in [3] is 168 mL/min/kg. Besides, the Vd in series [4] is 1.33 L/kg. For the same molecule, in [5], the half-life is 10.3 min. In series [6], the concentration at 24 h was 0.1 ng/mL. The concentration at 4 h in [7] is 0.1 ng/mL. Further, in series [8], the Tmax turned out to be 15 min. In addition, the results for the remaining at 0.5 h, 1 µM in series [16] and in series [12] were 31% and 32.9%, respectively. For the same molecule, the Binding in series [10] (human) turned out to be 99.88%; in [10] (mouse), 99.76%. In series [11], the Lipophilicity was 4.95 =. Further, in series [13], the kinetic solubility at 24 h was 2 µM (≈ 0.747 µg/mL). In addition, the EC50 in the series with Schistosoma mansoni [14] is 2320 nM; in the series on Schistosoma mansoni [15], 2120 nM. Further, the CC50 in [18] was above 38300 nM.

As for `CCc1nc2cnc(-c3cccc(C(F)(F)F)c3)cn2c1-c1ccc(O)cc1F`, the bioavailability in [1] stood at 7.35%. Further, in [2], the area under the curve AUC(0-inf) was 144 ng·h/mL. The clearance in series [3] is 58.2 mL/min/kg. In series [4], the Vd worked out at 2.17 L/kg. In series [5], the half-life is 33.6 min. The concentration at 24 h in series [6] worked out at 0.1 ng/mL. For the same molecule, in series [7], the concentration at 4 h stood at 4.15 ng/mL. Further, in [8], the Tmax was found to be 15 min. Further, the Binding in series [9] (mouse) is on record as 99.87%. Also, in series [11], the Lipophilicity was 3.76 =. Also, the remaining at 0.5 h, 1 µM in series [12] came to 39%. Further, the solubility (kinetic) at 24 h in series [13] is 17.5 µM (≈ 7.02 µg/mL). Also, the 50% effective concentration (EC50) in the series on Schistosoma haematobium is 151 nM; with Schistosoma mansoni [14] it was below 140 nM; in the series with Schistosoma mansoni [15] it was 85.9 nM. Moreover, the figures for the CC50 in series [18] and in series [17] were 17500 nM and 18700 nM, respectively.

Take `COc1cc(-c2c(C(C)C)nc3cnc(-c4cccc(C(F)(F)F)c4)cn23)cc2cn[nH]c12`: the bioavailability in [1] worked out at 84.8%. For the same molecule, the AUC(0-inf) in series [2] stood at 490 ng·h/mL. In addition, the clearance in series [3] was 17 mL/min/kg. In addition, the Vd in series [4] stood at 6.81 L/kg. Moreover, in [5], the half-life was 446 min. Besides, the concentration at 24 h in [6] stood at 10.5 ng/mL. Also, in [7], the concentration at 4 h is 130 ng/mL. Moreover, the Tmax in series [8] was found to be 30 min. The results for the Binding in series [9] (mouse) and in series [10] (mouse) were 99.95% and 100%, respectively. In series [11], the Lipophilicity is recorded as 5.49 =. The remaining at 0.5 h, 1 µM in series [12] came to 68%. Further, in series [13], the kinetic solubility at 24 h was 0.643 µM (≈ 0.29 µg/mL). The EC50 was found to be 149 nM in the series with Schistosoma haematobium, 428 nM in the series on Schistosoma mansoni [14] and 527 nM in the series with Schistosoma mansoni [15].
